Reference: ChEMBL document CHEMBL1152672, “Side chain azasteroids and thiasteroids as sterol methyltransferase inhibitors in ergosterol biosynthesis” (2009)
≈ marks a conversion by molar mass, not a printed value. Calls of active or inactive are those of the source. No cut-off for these calls is given here.

Columns and labels:
[1] = biological target: T1, Sterol 24-C-methyltransferase (Yarrowia lipolytica) (UniProt Q6C2D9); assay: Inhibition of Yarrowia lipolytica 24-SMT assessed as 5-dehydroepisterol-3-trimethylsilyl derivative at 2 ug/mL after 48 hrs by GC-MS analysis relative to untreated control; design: scale not given: the % may be the effect or the level left
T1 sequence (whole entry): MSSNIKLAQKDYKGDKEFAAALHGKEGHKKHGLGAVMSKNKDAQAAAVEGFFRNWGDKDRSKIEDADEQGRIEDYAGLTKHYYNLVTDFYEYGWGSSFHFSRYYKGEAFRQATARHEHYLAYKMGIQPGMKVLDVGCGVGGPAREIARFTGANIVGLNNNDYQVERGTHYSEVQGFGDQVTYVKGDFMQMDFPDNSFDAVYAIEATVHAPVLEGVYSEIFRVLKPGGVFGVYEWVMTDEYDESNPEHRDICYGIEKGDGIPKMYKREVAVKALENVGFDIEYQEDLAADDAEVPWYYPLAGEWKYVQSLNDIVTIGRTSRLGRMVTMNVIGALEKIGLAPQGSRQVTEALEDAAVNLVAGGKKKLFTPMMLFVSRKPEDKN
Summary of the method: (§1)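 Whole-cell sterol profiling. Y. lipolytica at 50,000 CFU/mL was exposed to compounds added from ethanol for 48 ± 2 h at 28 °C, and the MIC/2 and/or MIC/4 wells were used. Cells were pelleted and PBS-washed, then saponified in 1 M NaOH at 70 °C for 1 h. Sterols were extracted into TBME with a cholesterol internal standard and silylated to TMS ethers. GC-MS full scan, with each sterol given as % of total integrated quantifier-ion area.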

[2] = biological target: T1, Sterol 24-C-methyltransferase (Yarrowia lipolytica); assay: Inhibition of Yarrowia lipolytica 24-SMT assessed as 5-dehydroepisterol-3-trimethylsilyl derivative at 8 ug/mL after 48 hrs by GC-MS analysis relative to untreated control; design: scale not given: the % may be the effect or the level left; summary of the method: as §1
[3] = biological target: T1, Sterol 24-C-methyltransferase (Yarrowia lipolytica); assay: Inhibition of Yarrowia lipolytica 24-SMT assessed as dehydroergosterol-3-trimethylsilyl derivative at 8 ug/mL after 48 hrs by GC-MS analysis relative to untreated control; design: scale not given: the % may be the effect or the level left; summary of the method: as §1
[4] = biological target: T1, Sterol 24-C-methyltransferase (Yarrowia lipolytica); assay: Inhibition of Yarrowia lipolytica 24-SMT assessed as cholesta-7,24-dien-3-trimethylsilyl derivative at 2 ug/mL after 48 hrs by GC-MS analysis relative to untreated control; design: scale not given: the % may be the effect or the level left; summary of the method: as §1
[5] = biological target: T1, Sterol 24-C-methyltransferase (Yarrowia lipolytica); assay: Inhibition of Yarrowia lipolytica 24-SMT assessed as cholesta-7,24-dien-3-trimethylsilyl derivative at 8 ug/mL after 48 hrs by GC-MS analysis relative to untreated control; design: scale not given: the % may be the effect or the level left; summary of the method: as §1
[6] = biological target: T1, Sterol 24-C-methyltransferase (Yarrowia lipolytica); assay: Inhibition of Yarrowia lipolytica 24-SMT assessed as dehydroergosterol-3-trimethylsilyl derivative at 2 ug/mL after 48 hrs by GC-MS analysis relative to untreated control; design: scale not given: the % may be the effect or the level left; summary of the method: as §1
Yarrowia lipolytica [7] = assay: Antimicrobial activity against Yarrowia lipolytica after 48 hrs; type: functional
Summary of the method: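 Broth dilution MIC per DIN 58940-84. Log-phase Y. lipolytica in yeast extract/peptone/glucose medium, counted against a 0.5 McFarland standard (A570) and seeded at 50,000 CFU/mL in 2 mL wells. Compounds added from ethanol; final concentrations 2 to 0.06125 µg/mL unless otherwise stated. Plates incubated 48 ± 2 h at 28 °C. MIC is the lowest concentration with no visible growth.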

[8] = biological target: T1, Sterol 24-C-methyltransferase (Yarrowia lipolytica); assay: Inhibition of Yarrowia lipolytica 24-sterol C-methyltransferase assessed as ergosterol-3-trimethylsilyl derivative level at 2 ug/mL after 48 hrs by GC-MS analysis relative to untreated control; design: scale not given: the % may be the effect or the level left; summary of the method: as §1
[9] = biological target: T1, Sterol 24-C-methyltransferase (Yarrowia lipolytica); assay: Inhibition of Yarrowia lipolytica 24-SMT assessed as cholesta-5,7,24-trien-3-trimethylsilyl derivative at 2 ug/mL after 48 hrs by GC-MS analysis relative to untreated control; design: scale not given: the % may be the effect or the level left; summary of the method: as §1
[10] = biological target: T1, Sterol 24-C-methyltransferase (Yarrowia lipolytica); assay: Inhibition of Yarrowia lipolytica 24-SMT assessed as cholesta-5,7,24-trien-3-trimethylsilyl derivative at 8 ug/mL after 48 hrs by GC-MS analysis relative to untreated control; design: scale not given: the % may be the effect or the level left; summary of the method: as §1
Yarrowia lipolytica [11] = assay: Antimicrobial activity against Yarrowia lipolytica by agar diffusion test; type: functional, organism-based
[12] = biological target: T1, Sterol 24-C-methyltransferase (Yarrowia lipolytica); assay: Inhibition of Yarrowia lipolytica 24-SMT assessed as dehydroergosterol-3-trimethylsilyl derivative at 0.06 ug/mL after 48 hrs by GC-MS analysis relative to untreated control; design: scale not given: the % may be the effect or the level left; summary of the method: as §1
[13] = biological target: T1, Sterol 24-C-methyltransferase (Yarrowia lipolytica); assay: Inhibition of Yarrowia lipolytica 24-SMT assessed as cholesta-7,24-dien-3-trimethylsilyl derivative at 0.06 ug/mL after 48 hrs by GC-MS analysis relative to untreated control; design: scale not given: the % may be the effect or the level left; summary of the method: as §1
[14] = biological target: T1, Sterol 24-C-methyltransferase (Yarrowia lipolytica); assay: Inhibition of Yarrowia lipolytica 24-SMT assessed as 5-dehydroepisterol-3-trimethylsilyl derivative at 0.06 ug/mL after 48 hrs by GC-MS analysis relative to untreated control; design: scale not given: the % may be the effect or the level left; summary of the method: as §1
[15] = biological target: T1, Sterol 24-C-methyltransferase (Yarrowia lipolytica); assay: Inhibition of Yarrowia lipolytica 24-SMT assessed as zymosterol-3-trimethylsilyl derivative level at 0.06 ug/mL after 48 hrs by GC-MS analysis relative to untreated control; design: scale not given: the % may be the effect or the level left; summary of the method: as §1
[16] = biological target: T1, Sterol 24-C-methyltransferase (Yarrowia lipolytica); assay: Inhibition of Yarrowia lipolytica 24-sterol C-methyltransferase assessed as ergosterol-3-trimethylsilyl derivative level at 0.06 ug/mL after 48 hrs by GC-MS analysis relative to untreated control; design: scale not given: the % may be the effect or the level left; summary of the method: as §1
[17] = biological target: T1, Sterol 24-C-methyltransferase (Yarrowia lipolytica); assay: Inhibition of Yarrowia lipolytica 24-SMT assessed as cholesta-5,7,24-trien-3-trimethylsilyl derivative at 0.06 ug/mL after 48 hrs by GC-MS analysis relative to untreated control; design: scale not given: the % may be the effect or the level left; summary of the method: as §1
[18] = biological target: T1, Sterol 24-C-methyltransferase (Yarrowia lipolytica); assay: Inhibition of Yarrowia lipolytica 24-SMT assessed as 5-dehydroepisterol-3-trimethylsilyl derivative at 1 ug/mL after 48 hrs by GC-MS analysis relative to untreated control; design: scale not given: the % may be the effect or the level left; summary of the method: as §1
[19] = biological target: T1, Sterol 24-C-methyltransferase (Yarrowia lipolytica); assay: Inhibition of Yarrowia lipolytica 24-SMT assessed as dehydroergosterol-3-trimethylsilyl derivative at 1 ug/mL after 48 hrs by GC-MS analysis relative to untreated control; design: scale not given: the % may be the effect or the level left; summary of the method: as §1
[20] = biological target: T1, Sterol 24-C-methyltransferase (Yarrowia lipolytica); assay: Inhibition of Yarrowia lipolytica 24-sterol C-methyltransferase assessed as cholesta-5,7,24-trien-3-trimethylsilyl derivative at 1 ug/mL after 48 hrs by GC-MS analysis relative to untreated control; design: scale not given: the % may be the effect or the level left; summary of the method: as §1
[21] = biological target: T1, Sterol 24-C-methyltransferase (Yarrowia lipolytica); assay: Inhibition of Yarrowia lipolytica 24-SMT assessed as cholesta-7,24-dien-3-trimethylsilyl derivative at 1 ug/mL after 48 hrs by GC-MS analysis relative to untreated control; design: scale not given: the % may be the effect or the level left; summary of the method: as §1
[22] = biological target: T1, Sterol 24-C-methyltransferase (Yarrowia lipolytica); assay: Inhibition of Yarrowia lipolytica 24-SMT assessed as zymosterol-3-trimethylsilyl derivative level at 2 ug/mL after 48 hrs by GC-MS analysis relative to untreated control; design: scale not given: the % may be the effect or the level left; summary of the method: as §1
[23] = biological target: T1, Sterol 24-C-methyltransferase (Yarrowia lipolytica); assay: Inhibition of Yarrowia lipolytica 24-SMT assessed as lanosterol-3-trimethylsilyl derivative at 0.06 ug/mL after 48 hrs by GC-MS analysis relative to untreated control; design: scale not given: the % may be the effect or the level left; summary of the method: as §1

Structure (SMILES) | Activity [1] [%] | Activity [6] [%] | MIC (Yarrowia lipolytica [7]) [µg/mL] | Activity [9] [%] | Activity [12] [%] | Activity [14] [%] | Activity [17] [%] | other results
C[C@H](CNCCCN(C)C)[C@H]1CC[C@H]2C3=CC[C@H]4C[C@@H](O)CC[C@]4(C)[C@H]3CC[C@]12C | 3.3 | 66.4 | > 2 | 25.6 | – | – | – | Activity [2]: 2.3%; Activity [3]: 27.2%; Activity [4]: 2%; Activity [5]: 5.1%; Activity [8]: 2.7%; Activity [10]: 65.4%
C[C@H](/C=C/c1ccccn1)[C@H]1CC[C@H]2C3=CCC4C[C@@H](O)CC[C@]4(C)[C@H]3CC[C@]12C (stereo not given in full) | – | – | – | – | – | – | – | MIC (Yarrowia lipolytica [11]): inactive
CCCC[S+](C)C[C@@H](C)[C@H]1CC[C@H]2C3=CC[C@H]4C[C@@H](O)CC[C@]4(C)[C@H]3CC[C@]12C.[I-] (mixture of isomers) | 1 | 7.8 | > 2 | 87.5 | – | – | – | Activity [4]: 3.5%
CCCCCNC[C@@H](C)[C@H]1CC[C@H]2C3=CC[C@H]4C[C@@H](O)CC[C@]4(C)[C@H]3CC[C@]12C | – | – | 0.25 (≈ 0.622 µM) | – | 68.9 | 3.8 | 20.4 | Activity [13]: 1.6%; Activity [15]: 0.4%; Activity [16]: 4.9%
C[C@H](CNCCN(C)C)[C@H]1CC[C@H]2C3=CC[C@H]4C[C@@H](O)CC[C@]4(C)[C@H]3CC[C@]12C | – | – | > 2 | – | – | – | – | Activity [18]: 3.1%; Activity [19]: 24.3%; Activity [20]: 68%; Activity [21]: 4.5%
CCCCNC[C@@H](C)[C@H]1CC[C@H]2C3=CC[C@H]4C[C@@H](O)CC[C@]4(C)[C@H]3CC[C@]12C | – | – | 0.25 (≈ 0.645 µM) | – | 42.4 | 4.7 | 47.9 | Activity [13]: 5%
CCCCCCCCCCCCNC[C@@H](C)[C@H]1CC[C@H]2C3=CC[C@H]4C[C@@H](O)CC[C@]4(C)[C@H]3CC[C@]12C | – | – | – | – | – | – | – | MIC (Yarrowia lipolytica [11]): inactive
CNC[C@@H](C)[C@H]1CC[C@H]2C3=CC[C@H]4C[C@@H](O)CC[C@]4(C)[C@H]3CC[C@]12C | 2.6 | 55.4 | > 2 | 40.4 | – | – | – | Activity [22]: 1.6%
C[C@H](/C=C/c1cc[n+](C)cc1)[C@H]1CCC2C3=CCC4C[C@@H](O)CC[C@]4(C)C3CC[C@@]21C.[I-] (stereo not given in full) | – | – | 0.5 | – | 67.9 | 1.8 | 18.3 | Activity [23]: 0.2%; Activity [16]: 11.8%
